Measured values taken from PubChem BioAssay.
Unmarked numbers belong to inactive results. Results filed as inconclusive are left out. Calls of active or inactive are those of the source.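 The calls were made as follows, unless noted: active = inhibition over a set limit, the all-compound mean plus 3 SD, in both replicate runs; inconclusive = over that limit in just one replicate run; inactive = at or under that limit in both runs.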

What was measured:
[1] = OD615 S. cerevisiae growth inhibition, permissive medium, pilot counter-assay, permissive growth control for S. cerevisiae lifespan shortening project (AID 705;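 active = growth inhibition above 25% in both replicates, a cutoff set 3 SD above the mean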); conditions: OD615, 24 h, at 10 µM, active compounds read high
Method in brief: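 Material: engineered DeaD yeast; Compound: one dose 10 µM, DMSO 0.25% final; Detection: absorbance (optical density) at 615 nm; Buffer or medium: permissive raffinose/galactose medium; Timing: 24 h exposure, 30 °C.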

[2] = Restrictive medium S. cerevisiae growth inhibition, OD615, pilot screen of yeast lifespan reduction project, restrictive growth control (AID 706;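 active = growth inhibition above a set limit, 3 SD over mean compound inhibition, in both replicates, cut at about 43% in these data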;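 also: modified DeaD lifespan yeast strain shifted to restrictive glucose medium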); conditions: OD615, 48 h, at 10 µM, active compounds read high
Method in brief: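 Buffer or medium: restrictive glucose medium (CSMM-D); test system: modified S. cerevisiae; doses: single dose of 10 µM compound final, 0.25% DMSO; schedule: 48 h compound exposure at 30 °C; detection: absorbance (optical density) measured at 615 nm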

[3] = viability gain of MRP-1-high H69AR cells under doxorubicin, pilot screen, MRP-1 activator project, CellTiter-Glo, duplicate (AID 807;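 active = viability increase at or above a cutoff of the median across tested compounds plus 3 SD, cut at about 8.5% in these data, passing the limit was not always enough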;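 also: compound pretreatment 18-22 h then 72 h combined with doxorubicin; 0% = doxorubicin alone and 100% = vehicle without doxorubicin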); conditions: H69AR viability with doxorubicin, CellTiter-Glo luminescence; at 10 µM; active compounds read high
[4] = growth suppression of beta-catenin knockout HCT116, pilot screen, human colon tumor cells (AID 823;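 active = cell viability at or below a set limit in both duplicate runs, the limit being the all-compound median minus 4 SD, cut at about 23% in these data, passing the limit was not always enough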;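 also: 0% = wells killed by 20 µM Hyamine and 100% = untreated DMSO cell wells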); conditions: CellTiter-Glo, 60 h, at 10 µM, active compounds read low
[5] = growth suppression of PTEN-deleted HCT116, pilot screen, cell-based, HCT116 clonal line, CellTiter-Glo (AID 824;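 active = viability at or below 27.92% in each of two runs, the all-compound median minus 4 SD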;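 also: 0% = 20 µM Hyamine control and 100% = vehicle cell control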); conditions: 60 h, at 10 µM, active compounds read low
[6] = inhibitors of the yeast RAM network, pilot screen, dse1pr::URA3 reporter, 5-FOA selection (AID 869);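 also: 0% = DMSO wells with no growth and 100% = 10 µM 1-NA-PP1 with full growth; RAM network block rescues cells from 5-FOA so hits raise OD615 growth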; conditions: S. cerevisiae dse1pr::URA3 5-FOA growth, OD615, 2 d; at 10 µM; active compounds read high; strain carries analog-sensitive mutant Cbk1 kinase
[7] = RAM signaling pathway blockade in yeast – S. cerevisiae, Pdr1DBD-CYC8 efflux-inhibited sensitized strain, primary screen (AID 1298;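 active = RAM network inhibition above 8.4% in each of two replicates, 3 SD over the compound average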;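 also: 0% = DMSO untreated cells without growth and 100% = 10 µM 1-NA-PP1 full growth; higher means more yeast growth rescued from 5-FOA killing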); conditions: S. cerevisiae cbk1-as DSE1-URA3 strain, 5-FOA growth OD615, 2 d; at 50 µM; active compounds read high

Compound | growth inhibition [1] [%] | growth inhibition [2] [%] | viability increase [3] [%] | viability [4] | viability [5] | inhibition [6] [%] | RAM network inhibition [7] [%]
CCCCC(CC)C(=O)NCCc1ccc(S(N)(=O)=O)cc1 (configuration not stated) | -2.48 | -4.13 | -0.52 | 93.2% | 97.9% | 1 | -0.82
Cc1cc(-c2ccco2)n(CC(=O)NCCN(C)C)n1 | -3.33 | 1.02 | -0.48 | 98.8% | 94.5% | 2.31 | 0.37
COc1cc(C2C(C(=O)Nc3ccccc3OC)=C(C)Nc3ncnn32)ccc1O (configuration not stated) | -14.3 | 14.1 | -2.38 | 100% | 95.3% | 1.42 | -0.99
Cc1nc2ccccc2c2oc(C(=O)Nc3ccc4c(c3)OCCO4)cc12 | 6.06 | 10.4 | -1.19 | 87.7% | 95.3% | -0.63 | 8.55
Cc1c2cnn(-c3ccccc3)c(=O)c2c(C)n1CCCC(=O)N1CCN(C)CC1 | -6.96 | -7.72 | -1.33 | 104% | 96.2% | 1.86 | 3.19
COc1ccc(N(CC(=O)Nc2cc(OC)ccc2OC)S(=O)(=O)c2c(C)nn(C)c2C)cc1 | -7.47 | -15.8 | -4.82 | 95.6% | 81% | 1.36 | 0.21
CC(=O)N1CCC2(CC1)C(C#N)=C(N)Oc1n[nH]c(C)c12 | -6.98 | 14.8 | 0.18 | 97.9% | 98.2% | 1.04 | 6.55
CCN(CC)S(=O)(=O)c1ccc(-c2nnco2)cc1 | -23.5 | -16.6 | -0.57 | 100% | 97.9% | 3.09 | 1.46
COc1cccc(C2CC(c3ccccc3OC)n3ncnc3N2)c1 (configuration not stated) | -4.81 | 8.07 | -5.2 | 90.1% | 71.2% | 0.455 | -0.26
C=CCSc1nnc2c(n1)[nH]c1c(C)cccc12 | -27.3 | 3.13 | -5.97 | 64.6% | 65.6% | 1.71 | 5.38
COc1ccccc1-c1c(C)nn2c(N3CCCCCC3)cc(C)nc12 | -5.18 | -3.49 | -7.77 | 6.78% (active) | 7.98% (active) | 1.42 | -0.76
Cc1ccc(C(=O)NCCn2cc(SCC(=O)Nc3cc(C)on3)c3ccccc32)cc1 | -3.4 | 9.18 | 1.75 | 87.4% | 96.9% | 0.015 | 0.42
CN(CCNC(=O)Cn1c(=O)sc2ccccc21)Cc1ccccc1 | -1.18 | -7.1 | -5.12 | 77.7% | 82.3% | 1.27 | -1.1
CCCCNC(=O)c1ccc2nc(-c3ccco3)c(-c3ccco3)nc2c1 | -4.73 | -6.49 | -1.69 | 104% | 97.5% | 1.85 | 1.63
COc1ccc(Cc2nnc(SC)[nH]c2=O)cc1OC | 0.615 | -16.6 | -1.67 | 101% | 99.4% | 0.225 | 1.41
CCCC(=O)C1C(=O)CC(C)(C)C(c2cc(C)no2)C1=O (configuration not stated) | -22.4 | -12.9 | 0.5 | 103% | 98.7% | -0.1 | -1.09
Cn1c(NC(=O)C2CCCO2)cc(=O)n(C)c1=O (configuration not stated) | 0.76 | 1.36 | -0.7 | 103% | 99.8% | 0.565 | -0.47
CCCC(=O)Nc1nc(-c2ccc3c(c2)OCCO3)cs1 | -12 | -6.14 | 2.44 | 77.9% | 83.3% | 1.37 | 0.85

Compound | growth inhibition [1] [%] | growth inhibition [2] [%] | viability increase [3] [%] | viability [4] | viability [5] | inhibition [6] [%] | RAM network inhibition [7] [%]
COc1ccc(NC(=O)C2CCN(C(=O)c3ccccc3)CC2)c(OC)c1 | 9.86 | -0.9 | -2.96 | 95.8% | 94.8% | 2.57 | 3.44
CCOc1ccccc1NC(=O)CSc1nnc(-c2ccco2)n1Cc1ccco1 | 3.23 | 2.22 | -2.48 | 95.7% | 88.2% | -0.165 | 3.85
N#CC1(c2ccccc2)CCCN1C(=O)c1ccco1 (configuration not stated) | -3.57 | 3.69 | -1.54 | 104% | 101% | 2.25 | 3.1
CCOC(=O)Cc1csc(NC(=O)COc2ccc(OC)cc2)n1 | -22.4 | -8.99 | -2.2 | 97.2% | 92.2% | 1.89 | 0.64
Fc1ccc(OCc2nc(-c3ccc(Br)o3)no2)c(F)c1 | -8.99 | -12.8 | 2.67 | 99.5% | 97.7% | 0.82 | 3.12
CC1CCCCC1NS(=O)(=O)c1ccc(S(=O)(=O)N2CCN(CCC#N)CC2)cc1 (configuration not stated) | -0.665 | -2.72 | -2.84 | 86.2% | 87.8% | 0.54 | 3.44
CCCCOC(=O)Nc1sc2c(c1C(=O)OC)CCC2 | -6.32 | 6.97 | -2.72 | 96.2% | 92.4% | 0.325 | 8.11
COc1cccc(NS(=O)(=O)c2cn(C)c(=O)n(C)c2=O)c1 | -11 | -3.64 | -0.89 | 93.7% | 92.9% | 2.42 | 0.89
N#CC1=C(SCc2ccccc2)NC(=O)CC1c1ccc(O)cc1 (configuration not stated) | -12.2 | -15.2 | -2.66 | 98.2% | 96.6% | 0.67 | 1.25
Nc1ccccc1-c1nnc(SCc2ccccc2F)[nH]c1=O | -8.6 | 6.34 | 2.02 | 95.9% | 89.9% | 0.695 | 4.24
CCCCCOC(=O)C1=C(C)NC(=O)NC1c1ccccc1OCC (configuration not stated) | -2.38 | 11.9 | -0.2 | 69.8% | 69.7% | 0.45 | 1.97
CC(C)=CC1C(C(=O)Nc2ccc(Br)cn2)C1(C)C (configuration not stated) | -14.6 | -19.1 | -0.01 | 60.7% | 63.2% | 3.15 | 4.66
CCOC(=O)c1c(N)sc(C(N)=O)c1C | -17.3 | -8.77 | -1.19 | 95.3% | 97.3% | 1.25 | 0.78
COC(=O)c1cccc(NC(=O)C(C)N2C(=O)c3ccccc3C2=O)c1 (configuration not stated) | -16.2 | 10.2 | -1.25 | 93.4% | 106% | 1.77 | 2.77
CCOc1cccc(=O)c2c(C)n(CC3CCCO3)c(C)c12 (configuration not stated) | -3.19 | -1.17 | -2.8 | 92.5% | 90.4% | 0.73 | -1.39
Cc1nccn1-c1ncnc2sc3c(c12)CCCC3 | -7.46 | 0.84 | -3.49 | 95.3% | 93.5% | 1.15 | 2.86
CC1CC(C)CN(C(=O)c2cn(C)c3ccc(S(=O)(=O)N(C)C)cc3c2=O)C1 (configuration not stated) | -4.13 | 14.5 | -0.59 | 114% | 104% | 2.47 | 2.05
COc1ccc(-n2c(Cn3c(=O)sc4ccccc43)nnc2SCC(N)=O)cc1 | -10.9 | -0.695 | 0.09 | 101% | 101% | 1.29 | 0.06
